Experimental data from ChEMBL document CHEMBL1142136, “Contribution of target gene mutations and efflux to decreased susceptibility of Salmonella enterica serovar typhimurium to fluoroquinolones and other antimicrobials” (2007).
Values after ≈ are worked out from the molar mass of the structure shown.

Tests used:
Assay type in all cases: functional, Salmonella enterica subsp. enterica serovar Typhimurium
Salmonella typhimurium [1] = assay: Antimicrobial activity against Salmonella enterica serovar Typhimurium S21-1 tolC::Kan with GyrA S83F mutation
How it was run: (§1)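 MICs measured by broth microdilution on the Sensititre automated system and interpreted by CLSI broth microdilution standards. Ciprofloxacin was also tested by agar dilution, widening the range to 0.0075–128 μg/ml. Quality control strains were E. coli ATCC 25922 and 35218, E. faecalis ATCC 29212, S. aureus ATCC 29213 and P. aeruginosa ATCC 27853.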

Salmonella typhimurium [2] = assay: Antimicrobial activity against Salmonella enterica serovar Typhimurium GyrA S21-1 acrAB::Kan with GyrA S83F mutation; how it was run: as §1
Salmonella typhimurium [3] = assay: Antimicrobial activity against Salmonella enterica serovar Typhimurium CS3 gyrA+ with GyrA S83F, D87N, ParC S80I mutation; how it was run: as §1
Salmonella typhimurium [4] = assay: Antimicrobial activity against Salmonella enterica serovar Typhimurium S21-4 with GyrA S83F, ParC S80I mutation; how it was run: as §1
Salmonella typhimurium [5] = assay: Antimicrobial activity against Salmonella enterica serovar Typhimurium S21 tolC::Kan
How it was run: (§2)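 MICs by automated broth microdilution panels, interpreted to CLSI broth microdilution standards. Ciprofloxacin additionally tested by agar dilution across 0.0075 to 128 μg/ml. Quality control strains: E. coli ATCC 25922 and 35218, Enterococcus faecalis ATCC 29212, S. aureus ATCC 29213, P. aeruginosa ATCC 27853. Test strains are kanamycin-marked deletion mutants of ground-beef isolate S21.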

Salmonella typhimurium [6] = assay: Antimicrobial activity against Salmonella enterica serovar Typhimurium CHS38 with GyrA D87G mutation; how it was run: as §1
Salmonella typhimurium [7] = assay: Antimicrobial activity against Salmonella enterica serovar Typhimurium CHS38 tolC::Kan with GyrA D87G mutation; how it was run: as §1
Salmonella typhimurium [8] = assay: Antimicrobial activity against Salmonella enterica serovar Typhimurium S21-4 gyrA+ with ParC S80I mutation; how it was run: as §1
Salmonella typhimurium [9] = assay: Antimicrobial activity against Salmonella enterica serovar Typhimurium S21-2 tolC::Kan with GyrA S83F, ParC S80I mutation; how it was run: as §1
Salmonella typhimurium [10] = assay: Antimicrobial activity against Salmonella enterica serovar Typhimurium CHS18 with GyrA S38F mutation; how it was run: as §1
Salmonella typhimurium [11] = assay: Antimicrobial activity against Salmonella enterica serovar Typhimurium S21-4 acrAB::Kan with GyrA S83F, ParC S80I mutation; how it was run: as §1
Salmonella typhimurium [12] = assay: Antimicrobial activity against Salmonella enterica serovar Typhimurium S21-1 GyrA S83F mutant; how it was run: as §1
Salmonella typhimurium [13] = assay: Antimicrobial activity against Salmonella enterica serovar Typhimurium CS3 acrAB::Kan with GyrA S83F, D87N, ParC S80I mutation; how it was run: as §1
Salmonella typhimurium [14] = assay: Antimicrobial activity against Salmonella enterica serovar Typhimurium S21-1 gyrA+; how it was run: as §1
Salmonella typhimurium [15] = assay: Antimicrobial activity against Salmonella enterica serovar Typhimurium S21-3 gyrA+ with ParC S80I mutation; how it was run: as §1
Salmonella typhimurium [16] = assay: Antimicrobial activity against Salmonella enterica serovar Typhimurium CS9 gyrA+ with GyrA S83F, D87N, ParC S80I mutation; how it was run: as §1
Salmonella typhimurium [17] = assay: Antimicrobial activity against Salmonella enterica serovar Typhimurium CS3 tolC::Kan with GyrA S83F, D87N, parC S80I mutation; how it was run: as §1
Salmonella typhimurium [18] = assay: Antimicrobial activity against Salmonella enterica serovar Typhimurium S21-4 tolC::Kan with GyrA S83F, ParC S80I mutation; how it was run: as §1
Salmonella typhimurium [19] = assay: Antimicrobial activity against Salmonella enterica serovar Typhimurium CHS38 acrAB::Kan with GyrA D87G mutation; how it was run: as §1
Salmonella typhimurium [20] = assay: Antimicrobial activity against Salmonella enterica serovar Typhimurium CHS18 acrAB::Kan with GyrA S38F mutation; how it was run: as §1
Salmonella typhimurium [21] = assay: Antimicrobial activity against Salmonella enterica serovar Typhimurium CHS18 gyrA+ with GyrA S38F mutation; how it was run: as §1
Salmonella typhimurium [22] = assay: Antimicrobial activity against Salmonella enterica serovar Typhimurium CHS18 tolC::Kan with GyrA S38F mutation; how it was run: as §1
Salmonella typhimurium [23] = assay: Antimicrobial activity against Salmonella enterica serovar Typhimurium CS9 acrAB::Kan with GyrA S83F, D87N, ParC S80I mutation; how it was run: as §1
Salmonella typhimurium [24] = assay: Antimicrobial activity against Salmonella enterica serovar Typhimurium CS9 with GyrA S83F, D87N, ParC S80I mutation; how it was run: as §1
Salmonella typhimurium [25] = assay: Antimicrobial activity against Salmonella enterica serovar Typhimurium S21 gyrA+; how it was run: as §1
Salmonella typhimurium [26] = assay: Antimicrobial activity against Salmonella enterica serovar Typhimurium CS1 tolC::Kan with GyrA S83F, D87N, ParC S80I mutation; how it was run: as §1
Salmonella typhimurium [27] = assay: Antimicrobial activity against Salmonella enterica serovar Typhimurium CHS14 with GyrA D87G mutation; how it was run: as §1
Salmonella typhimurium [28] = assay: Antimicrobial activity against Salmonella enterica serovar Typhimurium CS1 acrAB::Kan with GyrA S83F, D87N, ParC S80I mutation; how it was run: as §1
Salmonella typhimurium [29] = assay: Antimicrobial activity against Salmonella enterica serovar Typhimurium S21-3 acrAB::Kan with GyrA S83F, ParC S80I mutation; how it was run: as §1
Salmonella typhimurium [30] = assay: Antimicrobial activity against Salmonella enterica serovar Typhimurium CHS14 tolC::Kan with GyrA D87G mutant; how it was run: as §1
Salmonella typhimurium [31] = assay: Antimicrobial activity against Salmonella enterica serovar Typhimurium S21-3 with GyrA S83F, ParC S80I mutation; how it was run: as §1
Salmonella typhimurium [32] = assay: Antimicrobial activity against Salmonella enterica serovar Typhimurium CS1 gyrA+ with GyrA S83F, D87N, ParC S80I mutation; how it was run: as §1
Salmonella typhimurium [33] = assay: Antimicrobial activity against Salmonella enterica serovar Typhimurium S21-2 acrAB::Kan with GyrA S83F, ParC S80I mutation; how it was run: as §1
Salmonella typhimurium [34] = assay: Antimicrobial activity against Salmonella enterica serovar Typhimurium S21-3 tolC::Kan with GyrA S83F, ParC S80I mutation; how it was run: as §1
Salmonella typhimurium [35] = assay: Antimicrobial activity against Salmonella enterica serovar Typhimurium S21-2 with GyrA S83F, ParC S80I mutation; how it was run: as §1
Salmonella typhimurium [36] = assay: Antimicrobial activity against Salmonella enterica serovar Typhimurium S21-2 gyrA+ with ParC S80I mutation; how it was run: as §1
Salmonella typhimurium [37] = assay: Antimicrobial activity against Salmonella enterica serovar Typhimurium CS1 with GyrA S83F, D87N, ParC S80I mutation; how it was run: as §1
Salmonella typhimurium [38] = assay: Antimicrobial activity against Salmonella enterica serovar Typhimurium CHS38 gyrA+ with GyrA D87G mutation; how it was run: as §1
Salmonella typhimurium [39] = assay: Antimicrobial activity against Salmonella enterica serovar Typhimurium S21; how it was run: as §1
Salmonella typhimurium [40] = assay: Antimicrobial activity against Salmonella enterica serovar Typhimurium CHS14 gyrA+ with GyrA D87G mutation; how it was run: as §1
Salmonella typhimurium [41] = assay: Antimicrobial activity against Salmonella enterica serovar Typhimurium CHS14 acrAB::Kan with GyrA D87G mutation; how it was run: as §1
Salmonella typhimurium [42] = assay: Antimicrobial activity against Salmonella enterica serovar Typhimurium CS9 tolC::Kan with GyrA S83F, D87N, ParC S80I mutation; how it was run: as §1
Salmonella typhimurium [43] = assay: Antimicrobial activity against Salmonella enterica serovar Typhimurium S21 acrAB::Kan; how it was run: as §2
Salmonella typhimurium [44] = assay: Antimicrobial activity against Salmonella enterica serovar Typhimurium CS3 with GyrA S83F, D87N, ParC S80I mutation; how it was run: as §1

SMILES: O=C(O)c1cn(C2CC2)c2cc(N3CCNCC3)c(F)cc2c1=O [CIPROFLOXACIN]
- MIC (Salmonella typhimurium [1]): 0.06 mg/L (≈ 0.181 µM)
- MIC (Salmonella typhimurium [2]): 0.06 mg/L (≈ 0.181 µM)
- MIC (Salmonella typhimurium [3]): 0.03 mg/L (≈ 0.0905 µM)
- MIC (Salmonella typhimurium [4]): 256 mg/L (≈ 773 µM)
- MIC (Salmonella typhimurium [5]): < 0.015 mg/L
- MIC (Salmonella typhimurium [6]): 0.06 mg/L (≈ 0.181 µM)
- MIC (Salmonella typhimurium [7]): < 0.015 mg/L
- MIC (Salmonella typhimurium [8]): 4 mg/L (≈ 12.1 µM)
- MIC (Salmonella typhimurium [9]): 0.12 mg/L (≈ 0.362 µM)
- MIC (Salmonella typhimurium [10]): 0.12 mg/L (≈ 0.362 µM)
- MIC (Salmonella typhimurium [11]): 0.25 mg/L (≈ 0.754 µM)
- MIC (Salmonella typhimurium [12]): 0.25 mg/L (≈ 0.754 µM)
- MIC (Salmonella typhimurium [13]): 4 mg/L (≈ 12.1 µM)
- MIC (Salmonella typhimurium [14]): 0.015 mg/L (≈ 0.0453 µM)
- MIC (Salmonella typhimurium [15]): 2 mg/L (≈ 6.04 µM)
- MIC (Salmonella typhimurium [16]): 0.03 mg/L (≈ 0.0905 µM)
- MIC (Salmonella typhimurium [17]): 2 mg/L (≈ 6.04 µM)
- MIC (Salmonella typhimurium [18]): 0.25 mg/L (≈ 0.754 µM)
- MIC (Salmonella typhimurium [19]): 0.03 mg/L (≈ 0.0905 µM)
- MIC (Salmonella typhimurium [20]): 0.03 mg/L (≈ 0.0905 µM)
- MIC (Salmonella typhimurium [21]): 0.06 mg/L (≈ 0.181 µM)
- MIC (Salmonella typhimurium [22]): 0.03 mg/L (≈ 0.0905 µM)
- MIC (Salmonella typhimurium [23]): 4 mg/L (≈ 12.1 µM)
- MIC (Salmonella typhimurium [24]): 16 mg/L (≈ 48.3 µM)
- MIC (Salmonella typhimurium [25]): < 0.015 mg/L
- MIC (Salmonella typhimurium [26]): 2 mg/L (≈ 6.04 µM)
- MIC (Salmonella typhimurium [27]): 0.12 mg/L (≈ 0.362 µM)
- MIC (Salmonella typhimurium [28]): 4 mg/L (≈ 12.1 µM)
- MIC (Salmonella typhimurium [29]): 0.25 mg/L (≈ 0.754 µM)
- MIC (Salmonella typhimurium [30]): < 0.015 mg/L
- MIC (Salmonella typhimurium [31]): 32 mg/L (≈ 96.6 µM)
- MIC (Salmonella typhimurium [32]): 0.03 mg/L (≈ 0.0905 µM)
- MIC (Salmonella typhimurium [33]): 0.12 mg/L (≈ 0.362 µM)
- MIC (Salmonella typhimurium [34]): 0.25 mg/L (≈ 0.754 µM)
- MIC (Salmonella typhimurium [35]): 4 mg/L (≈ 12.1 µM)
- MIC (Salmonella typhimurium [36]): 0.25 mg/L (≈ 0.754 µM)
- MIC (Salmonella typhimurium [37]): 16 mg/L (≈ 48.3 µM)
- MIC (Salmonella typhimurium [38]): < 0.015 mg/L
- MIC (Salmonella typhimurium [39]): < 0.015 mg/L
- MIC (Salmonella typhimurium [40]): < 0.015 mg/L
- MIC (Salmonella typhimurium [41]): < 0.015 mg/L
- MIC (Salmonella typhimurium [42]): 2 mg/L (≈ 6.04 µM)
- MIC (Salmonella typhimurium [43]): < 0.015 mg/L
- MIC (Salmonella typhimurium [44]): 16 mg/L (≈ 48.3 µM)
